# Data reported in ChEMBL document CHEMBL1144887, “Indanylidenes. 1. Design and synthesis of (E)-2-(4,6-difluoro-1-indanylidene)acetamide, a potent, centrally acting muscle relaxant with antiinflammatory and analgesic activity” (J Med Chem, 2003).
# Experiments:
# Mus musculus [1] = assay: (§1) Percent effect profile muscle relaxation at 100 mg/kg by intraperitoneal administration in mouse using Straub-tail (ST) assay; type: functional; details: ip
# Procedure, shortened: (§2)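 Mouse morphine-induced Straub tail assay, scoring inhibition of sacro-coccygeus dorsalis contraction. Single ip dose of 100 mg/kg; percent effect reported. Compounds above 50% inhibition were then tested orally.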
# Rattus norvegicus [2] = assay: Percent inhibition for analgesic activity by trypsin-induced hyperalgesia assay at 20 mg/kg by oral administration in rats; ND is no data.; type: functional
# Procedure, shortened: (§3)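 Rat trypsin-induced hyperalgesia (mild analgesia). Percent inhibition at a single oral dose of 20 mg/kg. Each compound tested two or three times; average variation approximately 5%.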
# Mus musculus [3] = species on record: Mus musculus; assay: Ratio of rotarod to Straub-tail activity, which indicates the dose exhibiting muscle relaxant activity versus that producing sedation.; type: functional
# Procedure, shortened: (§4)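 Ratio of rotorod ED50 (po) to Straub tail ED50 (po), both measured in mice with oral dosing. Indicates separation between the muscle-relaxant dose and the sedating dose.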
# Mus musculus [4] = assay: Sedation caused by oral administration was estimated using rotarod (RR) assay.; type: functional
# Procedure, shortened: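 Mouse rotorod test for sedation, oral dosing, generally at a minimum of three doses with N = 6 animals per dose group.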
# Mus musculus [5] = assay: Effective dose required for muscle relaxation by intraperitoneal administration in mouse using Straub-tail (ST) assay; type: functional; details: for ED50: ip
# Procedure, shortened: (§5)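 Mouse morphine-induced Straub tail assay, scoring inhibition of sacro-coccygeus dorsalis contraction. Dosed ip or po, generally at a minimum of three doses with N = 6 animals per dose group.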
# Mus musculus [6] = assay: Effective dose required for muscle relaxation by oral administration in mouse using Straub-tail (ST) assay.; type: functional; procedure, shortened: as §5
# Mus musculus [7] = assay: as §1; type: functional; details: ip; procedure, shortened: as §2; remark: listed apart in the source
# Rattus norvegicus [8] = assay: Antiinflammatory activity in cells using Carrageenan pleurisy assay by oral administration; type: functional
# Procedure, shortened: (§6)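 Rat carrageenan pleurisy, 3 h. Compounds given orally, with separate read-outs for pleural cell counts and edema. ED50 reported in mg/kg po. Each compound tested two or three times; average variation approximately 10%.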
# [9] = target: T1, Amine oxidase [flavin-containing] A (Homo sapiens, UniProt P21397); assay: Inhibitory concentration against Monoamine oxidase A (MAO-A)
# T1 sequence (P21397 whole entry): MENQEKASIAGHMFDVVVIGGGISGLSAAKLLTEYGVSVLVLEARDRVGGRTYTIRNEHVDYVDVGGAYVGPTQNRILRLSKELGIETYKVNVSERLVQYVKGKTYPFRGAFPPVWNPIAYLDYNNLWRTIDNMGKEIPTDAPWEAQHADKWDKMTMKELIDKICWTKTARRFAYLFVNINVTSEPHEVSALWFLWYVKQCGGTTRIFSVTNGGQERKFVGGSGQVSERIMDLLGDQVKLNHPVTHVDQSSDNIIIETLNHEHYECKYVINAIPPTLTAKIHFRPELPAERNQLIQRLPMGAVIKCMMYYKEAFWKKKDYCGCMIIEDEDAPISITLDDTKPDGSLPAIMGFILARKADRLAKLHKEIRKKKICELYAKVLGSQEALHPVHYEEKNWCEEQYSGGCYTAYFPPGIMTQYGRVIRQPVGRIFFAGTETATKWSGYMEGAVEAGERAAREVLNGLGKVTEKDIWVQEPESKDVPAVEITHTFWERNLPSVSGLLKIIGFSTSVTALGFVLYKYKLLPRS
# Rattus norvegicus [10] = assay: Effective dose required for sedation in Wistar rats evaluated by loss of righting reflex by oral administration; type: functional
# Procedure, shortened: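 Sedation in Wistar rats scored as loss of righting reflex (ability to stay upright) after oral dosing. ED50 reported in mg/kg po.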
# Rattus norvegicus [11] = assay: Antiinflammatory activity in cells by Carrageenan pleurisy assay by oral administration; type: functional; procedure, shortened: as §6
# Mus musculus [12] = species on record: Mus musculus; assay: Effective dose required to produce analgesic activity was measured by mouse hot plate assay; type: functional
# Mus musculus [13] = assay: Evaluated for sedation in mice by loss of righting reflex up to a dose of 200 mg/kg by oral administration; No loss of righting reflex; type: functional, organism-based; set-up: dose 200 mg/kg
# Rattus norvegicus [14] = assay: Percent inhibition for analgesic activity by trypsin-induced hyperalgesia assay at 20 mg/kg by oral administration in rats; type: functional; procedure, shortened: as §3
# Rattus norvegicus [15] = assay: Effective dose required for analgesic activity by trypsin-induced hyperalgesia assay at 20 mg/kg by oral administration in rats; type: functional
# Procedure, shortened: (§7)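 Rat trypsin-induced hyperalgesia (mild analgesia) with oral dosing. ED50 reported in mg/kg po. Each compound tested two or three times; average variation approximately 5%.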
# Rattus norvegicus [16] = assay: Antiinflammatory activity in edema by Carrageenan pleurisy assay by oral administration; type: functional; procedure, shortened: as §6
# [17] = Effective dose required to produce analgesic activity in the adjuvant arthritis hyperalgesia assay by oral administration; type: functional
# [18] = Effective dose required to produce analgesic activity in the phalanges algesia assay by oral administration; type: functional
# [19] = target: T2, Amine oxidase [flavin-containing] B (Homo sapiens, UniProt P27338); assay: Inhibitory concentration against Monoamine oxidase B (MAO-B)
# T2 sequence (P27338 whole entry): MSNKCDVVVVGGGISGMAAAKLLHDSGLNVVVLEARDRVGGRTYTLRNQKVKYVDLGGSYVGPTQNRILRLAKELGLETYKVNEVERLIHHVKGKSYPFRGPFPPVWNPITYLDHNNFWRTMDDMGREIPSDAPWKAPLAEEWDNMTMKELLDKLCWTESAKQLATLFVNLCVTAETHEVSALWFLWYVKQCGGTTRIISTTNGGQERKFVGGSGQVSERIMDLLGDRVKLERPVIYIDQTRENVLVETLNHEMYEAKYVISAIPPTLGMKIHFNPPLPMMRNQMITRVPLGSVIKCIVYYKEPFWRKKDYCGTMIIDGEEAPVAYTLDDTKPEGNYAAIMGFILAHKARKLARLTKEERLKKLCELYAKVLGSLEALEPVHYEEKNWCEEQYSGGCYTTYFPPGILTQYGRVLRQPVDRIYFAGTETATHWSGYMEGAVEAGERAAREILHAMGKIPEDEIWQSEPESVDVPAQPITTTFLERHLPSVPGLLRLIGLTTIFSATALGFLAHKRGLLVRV
# Rattus norvegicus [20] = assay: Effective dose required for muscle relaxation after oral administration in Lewis rats by pull-up test
# Rattus norvegicus [21] = assay: Effective dose required for muscle relaxation after oral administration in Wistar rats by pull-up test
# Rattus norvegicus [22] = assay: Effective dose required to produce analgesic activity in the trypsin hyperalgesia assay by oral administration
# Rattus norvegicus [23] = assay: Percent inhibition for analgesic activity by trypsin-induced hyperalgesia assay at 20 mg/kg by oral administration in rats.; type: functional; procedure, shortened: as §3
# Rattus norvegicus [24] = assay: Antiinflammatory activity in cells by Carrageenan pleurisy assay by oral administration at 20 mg/kg.; type: functional
# Procedure, shortened: (§8)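 Rat carrageenan pleurisy, 3 h. Single oral dose of 20 mg/kg, with separate read-outs for pleural cell counts and edema as percent inhibition. Each compound tested two or three times; average variation approximately 10%.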
# Rattus norvegicus [25] = assay: Antiinflammatory activity in edema by Carrageenan pleurisy assay by oral administration at 20 mg/kg.; type: functional; procedure, shortened: as §8
# Mus musculus [26] = species on record: Mus musculus; assay: Ratio of rotarod to straub tail activity, which indicates the dose exhibiting muscle relaxant activity versus that producing sedation; type: functional; procedure, shortened: as §4
# Rattus norvegicus [27] = assay: Antiinflammatory activity in cells by Carrageenan pleurisy assay by oral administration at 20 mg/kg; type: functional; procedure, shortened: as §8
# Rattus norvegicus [28] = assay: Antiinflammatory activity in edema by Carrageenan pleurisy assay by oral administration at 20 mg/kg; type: functional; procedure, shortened: as §8
# [29] = Effective dose required to produce analgesic activity in the trypsin hyperalgesia assay by oral administration; type: functional; procedure, shortened: as §7
SMILES,inhibition in vivo at 100 mg/kg (Mus musculus [1]) [%],Ratio (Mus musculus [3]),ED50 (Mus musculus [4]) [mg/kg],ED50 (Mus musculus [5]) [mg/kg],ED50 (Mus musculus [6]) [mg/kg],ED50 (Rattus norvegicus [8]) [mg/kg],inhibition in vivo at 20 mg/kg (Rattus norvegicus [14]) [%],ED50 (Rattus norvegicus [15]) [mg/kg],ED50 (Rattus norvegicus [16]) [mg/kg],inhibition in vivo at 20 mg/kg (Rattus norvegicus [23]) [%],further results
Cc1ccc2c(c1)/C(=C/C(N)=O)CC2,33,,,,,,,,,,inhibition in vivo at 20 mg/kg (Rattus norvegicus [2]): 14%
C/C(=C\C(=O)NC1CC1)c1cccc(F)c1,,0.6,71,46,122,,,,,,
O=C(/C=C1\CCc2ccc(F)cc21)Nc1ccccc1,,,,,,8,,,,,inhibition in vivo at 100 mg/kg (Mus musculus [7]): 83%
NC(=O)/C=C1\CCc2c(F)cc(F)cc21,100,,138,,69,,100,4,15,,IC50 [9]: 11 µM; ED50 (Rattus norvegicus [10]): 200 mg/kg; ED50 (Rattus norvegicus [11]): 19 mg/kg; inhibition in vivo at 100 mg/kg (Mus musculus [7]): 67%; ED50 (Mus musculus [12]): 30 mg/kg; ED50 (Mus musculus [13]): No loss of righting reflex; ED50 [17]: 21 mg/kg; ED50 [18]: 20 mg/kg; IC50 [19]: 0.2 µM; ED50 (Rattus norvegicus [20]): 18 mg/kg; ED50 (Rattus norvegicus [21]): 64 mg/kg; ED50 (Rattus norvegicus [22]): 22 mg/kg
NC(=O)/C=C1\CCc2ccc(F)cc21,,1.6,90,22,56,21,60,16,20,14,
Cc1cccc2c1CC/C2=C\C(N)=O,,,,,> 100,,,,,25,Inhibition (Mus musculus [5]): 100%; inhibition in vivo at 20 mg/kg (Rattus norvegicus [24]): 15%; inhibition in vivo at 20 mg/kg (Rattus norvegicus [25]): 13%
NC(=O)/C=C1\CCc2ccccc21,,,164,31,108,,,9,,88,Ratio (Mus musculus [26]): 1.5
O=C(/C=C1\CCc2ccc(F)cc21)NCc1ccccc1,,,,,,16,8,,8,,inhibition in vivo at 100 mg/kg (Mus musculus [7]): 17%
NC(=O)/C=C1\CCc2cc(F)c(F)cc21,100,1.3,82,,64,13,62,19,17,,
NC(=O)/C=C1\CCc2cc(F)cc(F)c21,,1.8,81,,44,,,10,,93,inhibition in vivo at 100 mg/kg (Mus musculus [7]): 100%; inhibition in vivo at 20 mg/kg (Rattus norvegicus [24]): 54%; inhibition in vivo at 20 mg/kg (Rattus norvegicus [25]): 55%
CN(C)C(=O)/C=C1\CCc2ccc(F)cc21,100,,,,> 100,16,,5,12,88,
CNC(=O)/C=C1\CCc2cc(F)c(F)cc21,100,,,,96,18,,9,11,100,
O=C(/C=C1\CCc2ccc(F)cc21)NC1CCCC1,,,,,,14,6,,11,,inhibition in vivo at 100 mg/kg (Mus musculus [7]): 0%
NC(=O)/C=C1/CCc2ccccc21,,,,44,,,,,,,
NC(=O)/C=C1\CCc2ccc(Cl)cc21,,2,221,40,98,27,,,33,,
O=C(/C=C1\CCc2c(F)cccc21)NC1CC1,100,,,,126,,,,,,inhibition in vivo at 20 mg/kg (Rattus norvegicus [27]): 29%; inhibition in vivo at 20 mg/kg (Rattus norvegicus [28]): 18%
COc1ccc2c3c1O[C@H]1[C@@H](O)C=C[C@H]4[C@@H](C2)N(C)CC[C@@]341 [CODEINE],,,,,,,,,,,ED50 [17]: 25 mg/kg; ED50 [18]: 27 mg/kg; ED50 [29]: 33 mg/kg
O=C(/C=C/c1cccc(F)c1)NC1CC1 [CINFLUMIDE],,1.2,189,63,156,,,,,< 20,inhibition in vivo at 20 mg/kg (Rattus norvegicus [24]): < 20%; inhibition in vivo at 20 mg/kg (Rattus norvegicus [25]): < 20%
CNC(=O)/C=C1\CCc2c(F)cc(F)cc21,100,,,,45,,65,13,,,
O=C(/C=C1\CCc2ccccc21)NC1CC1,,1.6,235,71,150,,,,,,
